From ChEMBL document CHEMBL1149797, “Synthesis and in vitro antibacterial activities of novel oxazolidinones” (Eur J Med Chem, 2008)
≈ marks a conversion by molar mass, not a printed value.

Columns and labels:
Type in all cases: functional
Bacillus pumilus = assay: Antibacterial activity against Bacillus pumilus ATCC 14884 by broth microdilution technique
Procedure, shortened: (§1)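 Broth microdilution per CLSI (NCCLS) guidelines. Compounds were dissolved in DMSO with water added to give an 80% DMSO stock, then diluted 1:10 to working solutions in water or medium. They were tested at 0.125, 0.25, 0.5, 1, 2, 4, 8 and 16 (two-fold series) against the final inoculum. Each run included sterility controls and vehicle controls (plain medium; 4%, 2%, 1% DMSO). MIC was read as growth inhibition.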

Bacillus cereus = assay: Antibacterial activity against Bacillus cereus ATCC 11778 by broth microdilution technique; procedure, shortened: as §1
[1] = test system: Staphylococcus epidermidis; assay: Antibacterial activity against Staphylococcus epidermidis ATCC 155 by broth microdilution technique; procedure, shortened: as §1
Streptococcus pyogenes = assay: Antibacterial activity against Streptococcus pyogenes ATCC 14289 by broth microdilution technique; procedure, shortened: as §1
Enterococcus faecalis [2] = assay: Antibacterial activity against Enterococcus faecalis ATCC 35550 by broth microdilution technique; procedure, shortened: as §1
Staphylococcus aureus [3] = assay: Antibacterial activity against Staphylococcus aureus ATCC 25923 by broth microdilution technique; procedure, shortened: as §1
Staphylococcus aureus [4] = assay: Antibacterial activity against Staphylococcus aureus ATCC 9144 by broth microdilution technique
Procedure, shortened: (§2)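 Broth microdilution per NCCLS/CLSI. Compounds dissolved in DMSO with water added to give an 80% DMSO stock. Stock diluted 1:10 in 4-8% DMSO in water or medium to make the working solution. Tested at […]. Sterility controls run with each set. Inoculum viability controls included plain medium and 4%, 2% and 1% DMSO vehicle. MIC taken as growth inhibition.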

Staphylococcus aureus [5] = assay: Antibacterial activity against linezolid-resistant Staphylococcus aureus NRS 119 with G 2576T mutation by broth microdilution technique; procedure, shortened: as §2
Staphylococcus aureus [6] = assay: Antibacterial activity against Staphylococcus aureus ATCC 14154 by broth microdilution technique; procedure, shortened: as §2
Staphylococcus aureus [7] = assay: Antibacterial activity against Staphylococcus aureus ATCC 29213 by broth microdilution technique; procedure, shortened: as §2
Streptococcus pneumoniae = assay: Antibacterial activity against multidrug-resistant Streptococcus pneumoniae ATCC 700904 by broth microdilution technique; procedure, shortened: as §2
Staphylococcus aureus [8] = assay: Antibacterial activity against linezolid-resistant Staphylococcus aureus NRS 120 with G 2576T mutation by broth microdilution technique; procedure, shortened: as §2
Enterococcus faecium = assay: Antibacterial activity against vancomycin-resistant Enterococcus faecium ATCC 700221 by broth microdilution technique; procedure, shortened: as §2
Enterococcus faecalis [9] = assay: Antibacterial activity against Enterococcus faecalis ATCC 14506 by broth microdilution technique; procedure, shortened: as §1
Enterococcus faecalis [10] = assay: Antibacterial activity against multidrug-resistant Enterococcus faecalis ATCC 700802 by broth microdilution technique; procedure, shortened: as §2
Staphylococcus aureus [11] = assay: Antibacterial activity against methicillin-resistant Staphylococcus aureus ATCC 700699 by broth microdilution technique; procedure, shortened: as §2

Structure (SMILES)	MIC (Bacillus pumilus) [µg/mL]	MIC (Bacillus cereus) [µg/mL]	MIC [1] [µg/mL]	MIC (Streptococcus pyogenes) [µg/mL]	MIC (Enterococcus faecalis [2]) [µg/mL]	MIC (Staphylococcus aureus [3]) [µg/mL]	MIC (Staphylococcus aureus [4]) [µg/mL]	MIC (Staphylococcus aureus [5]) [µg/mL]	MIC (Staphylococcus aureus [6]) [µg/mL]	MIC (Staphylococcus aureus [7]) [µg/mL]	MIC (Streptococcus pneumoniae) [µg/mL]	MIC (Staphylococcus aureus [8]) [µg/mL]	MIC (Enterococcus faecium) [µg/mL]	MIC (Enterococcus faecalis [9]) [µg/mL]	MIC (Enterococcus faecalis [10]) [µg/mL]	MIC (Staphylococcus aureus [11]) [µg/mL]
CC(=O)NC[C@H]1CN(c2ccc(N3CCN(C(=O)/C=C/c4ccc[nH]4)CC3)c(F)c2)C(=O)O1	1 (≈ 2.2 µM)	1 (≈ 2.2 µM)	0.5 (≈ 1.1 µM)	1 (≈ 2.2 µM)	1 (≈ 2.2 µM)	1 (≈ 2.2 µM)										
CC(=O)NC[C@H]1CN(c2ccc(N3CCN(C(=O)/C=C/c4ccsc4)CC3)c(F)c2)C(=O)O1	0.5 (≈ 1.06 µM)	0.5 (≈ 1.06 µM)	1 (≈ 2.12 µM)		0.5 (≈ 1.06 µM)	0.5 (≈ 1.06 µM)										
CC(=O)NC[C@H]1CN(c2ccc(N3CCN(C(=O)/C=C/c4ccc([N+](=O)[O-])o4)CC3)c(F)c2)C(=O)O1	≤ 0.12	≤ 0.12	≤ 0.12	≤ 0.12	0.25 (≈ 0.499 µM)	0.12 (≈ 0.239 µM)	0.12 (≈ 0.239 µM)	2 (≈ 3.99 µM)	0.12 (≈ 0.239 µM)	0.12 (≈ 0.239 µM)	0.25 (≈ 0.499 µM)	2 (≈ 3.99 µM)	0.12 (≈ 0.239 µM)	0.25 (≈ 0.499 µM)	0.5 (≈ 0.997 µM)	0.12 (≈ 0.239 µM)
CC(=O)NC[C@H]1CN(c2ccc(N3CCN(C/C=C/c4ccco4)CC3)c(F)c2)C(=O)O1	2 (≈ 4.52 µM)	0.5 (≈ 1.13 µM)	8 (≈ 18.1 µM)	0.5 (≈ 1.13 µM)	2 (≈ 4.52 µM)	2 (≈ 4.52 µM)										
CC(=O)NC[C@H]1CN(c2ccc(N3CCN(C(=O)/C=C/c4ccc(C)o4)CC3)c(F)c2)C(=O)O1	1 (≈ 2.13 µM)	1 (≈ 2.13 µM)	0.5 (≈ 1.06 µM)	0.5 (≈ 1.06 µM)	1 (≈ 2.13 µM)	2 (≈ 4.25 µM)										
CC(=O)NC[C@H]1CN(c2ccc(N3CCN(C/C=C/c4ccc([N+](=O)[O-])o4)CC3)c(F)c2)C(=O)O1	0.25 (≈ 0.513 µM)	0.25 (≈ 0.513 µM)	0.5 (≈ 1.03 µM)	0.12 (≈ 0.246 µM)	1 (≈ 2.05 µM)	1 (≈ 2.05 µM)										

Further compounds by falling MIC (Bacillus pumilus), results first:

MIC (Bacillus pumilus) [µg/mL]	MIC (Bacillus cereus) [µg/mL]	MIC [1] [µg/mL]	MIC (Streptococcus pyogenes) [µg/mL]	MIC (Enterococcus faecalis [2]) [µg/mL]	MIC (Staphylococcus aureus [3]) [µg/mL]	Structure (SMILES)	MIC (Staphylococcus aureus [4]) [µg/mL]	MIC (Staphylococcus aureus [5]) [µg/mL]	MIC (Staphylococcus aureus [6]) [µg/mL]	MIC (Staphylococcus aureus [7]) [µg/mL]	MIC (Streptococcus pneumoniae) [µg/mL]	MIC (Staphylococcus aureus [8]) [µg/mL]	MIC (Enterococcus faecium) [µg/mL]	MIC (Enterococcus faecalis [9]) [µg/mL]	MIC (Enterococcus faecalis [10]) [µg/mL]	MIC (Staphylococcus aureus [11]) [µg/mL]
4 (≈ 7.57 µM)	4 (≈ 7.57 µM)	2 (≈ 3.78 µM)	2 (≈ 3.78 µM)	4 (≈ 7.57 µM)	2 (≈ 3.78 µM)	CC(=O)NC[C@H]1CN(c2ccc(N3CCN(C(=O)/C=C/c4ccc(COC(C)=O)o4)CC3)c(F)c2)C(=O)O1										
1 (≈ 2.14 µM)	1 (≈ 2.14 µM)	2 (≈ 4.28 µM)	0.5 (≈ 1.07 µM)	2 (≈ 4.28 µM)	4 (≈ 8.56 µM)	CC(=O)NC[C@H]1CN(c2ccc(N3CCN(C(=O)/C=C/c4ccncc4)CC3)c(F)c2)C(=O)O1										
0.5 (≈ 1.1 µM)	0.5 (≈ 1.1 µM)	1 (≈ 2.19 µM)		0.5 (≈ 1.1 µM)	0.5 (≈ 1.1 µM)	CC(=O)NC[C@H]1CN(c2ccc(N3CCN(C(=O)/C=C/c4ccco4)CC3)c(F)c2)C(=O)O1										
0.5 (≈ 1.06 µM)	0.5 (≈ 1.06 µM)	0.5 (≈ 1.06 µM)	1 (≈ 2.12 µM)	0.5 (≈ 1.06 µM)	1 (≈ 2.12 µM)	CC(=O)NC[C@H]1CN(c2ccc(N3CCN(C(=O)/C=C/c4cccs4)CC3)c(F)c2)C(=O)O1										
